Measurements from ChEMBL document CHEMBL2046347, “Structure-activity relationships in human Toll-like receptor 2-specific monoacyl lipopeptides” (J Med Chem, 2012).
Activity calls are given as the source filed them. The calls are words filed in the database; no cut-off is given here.

Columns and labels:
Type in all cases: functional, cell-based
[1] = target: Toll-like receptor 2 (Homo sapiens) (UniProt O60603); assay: Agonist activity at human TLR2 expressed in HEK293 cells assessed as NFkappaB translocation at 10 uM after 12 hrs by secretory alkaline phosphatase reporter gene assay
[2] = target: Toll-like receptor 2 (Mus musculus) (UniProt Q9QUN7); assay: Agonist activity at mouse TLR2 expressed in HEK293 cells assessed as NFkappaB translocation after 12 hrs by secretory alkaline phosphatase reporter gene assay
How it was run: (§1)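 HEK293 cells stably carrying human or murine TLR2 plus an NF-κB-driven secreted alkaline phosphatase reporter, kept in selection medium with zeocin and normocin. Seeded at ~10⁵ cells/mL and grown to confluency, then exposed to serially diluted compounds for 12 h. Secreted phosphatase in supernatant read colorimetrically at 620 nm with an alkaline phosphatase-specific chromogen in detection medium.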

[3] = target: Toll-like receptor 2 (Homo sapiens) (UniProt O60603); assay: Antagonistic activity at human TLR2 expressed in HEK293 cells assessed as inhibition of lipoteichoic acid-induced NFkappaB translocation by secretory alkaline phosphatase reporter gene assay
How it was run: (§2)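 Reporter HEK293 lines (human or murine TLR2, NF-κB-inducible secreted alkaline phosphatase) plated at ~10⁵ cells/mL. Stimulated with PAM2CS (1 μg/mL) or lipoteichoic acid (1 μg/mL) in the presence of graded test-compound concentrations. Phosphatase activity in supernatant measured spectrophotometrically at 620 nm using a phosphatase-specific chromogen.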

[4] = target: Toll-like receptor 2 (Homo sapiens) (UniProt O60603); assay: Antagonistic activity at human TLR2 expressed in HEK293 cells assessed as inhibition of PAM2CS-induced NFkappaB translocation by secretory alkaline phosphatase reporter gene assay; how it was run: as §2
[5] = target: Toll-like receptor 2 (Mus musculus) (UniProt Q9QUN7); assay: Antagonistic activity at mouse TLR2 expressed in HEK293 cells assessed as inhibition of PAM2CS-induced NFkappaB translocation by secretory alkaline phosphatase reporter gene assay; how it was run: as §2
[6] = target: Toll-like receptor 2 (Mus musculus) (UniProt Q9QUN7); assay: Antagonistic activity at mouse TLR2 expressed in HEK293 cells assessed as inhibition of lipoteichoic acid-induced NFkappaB translocation by secretory alkaline phosphatase reporter gene assay; how it was run: as §2
[7] = target: Toll-like receptor 2 (Homo sapiens) (UniProt O60603); assay: Agonist activity at human TLR2 expressed in HEK293 cells assessed as NFkappaB translocation after 12 hrs by secretory alkaline phosphatase reporter gene assay; how it was run: as §1

Chain of Toll-like receptor 2 (Mus musculus) (Q9QUN7 whole entry): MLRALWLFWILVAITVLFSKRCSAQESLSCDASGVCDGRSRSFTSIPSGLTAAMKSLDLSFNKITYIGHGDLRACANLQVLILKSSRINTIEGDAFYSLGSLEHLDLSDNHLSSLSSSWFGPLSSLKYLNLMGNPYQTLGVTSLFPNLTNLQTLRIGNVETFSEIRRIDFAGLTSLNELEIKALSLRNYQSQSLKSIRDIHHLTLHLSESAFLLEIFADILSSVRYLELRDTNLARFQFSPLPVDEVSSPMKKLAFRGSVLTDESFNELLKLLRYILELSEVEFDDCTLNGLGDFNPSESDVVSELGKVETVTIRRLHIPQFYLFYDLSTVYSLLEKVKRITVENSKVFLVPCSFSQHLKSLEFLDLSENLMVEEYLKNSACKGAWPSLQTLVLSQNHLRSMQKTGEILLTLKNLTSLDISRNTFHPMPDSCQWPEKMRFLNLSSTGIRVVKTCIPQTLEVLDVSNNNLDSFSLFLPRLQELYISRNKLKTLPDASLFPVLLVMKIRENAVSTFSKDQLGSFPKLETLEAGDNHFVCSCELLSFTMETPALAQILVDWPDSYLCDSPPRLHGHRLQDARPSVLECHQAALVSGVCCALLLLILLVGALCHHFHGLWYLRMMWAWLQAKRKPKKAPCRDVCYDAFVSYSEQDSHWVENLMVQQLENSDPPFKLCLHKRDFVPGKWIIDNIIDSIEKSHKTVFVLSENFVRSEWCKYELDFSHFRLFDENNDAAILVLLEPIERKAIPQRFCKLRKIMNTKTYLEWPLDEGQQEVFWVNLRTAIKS
Chain of Toll-like receptor 2 (Homo sapiens) (O60603 whole entry): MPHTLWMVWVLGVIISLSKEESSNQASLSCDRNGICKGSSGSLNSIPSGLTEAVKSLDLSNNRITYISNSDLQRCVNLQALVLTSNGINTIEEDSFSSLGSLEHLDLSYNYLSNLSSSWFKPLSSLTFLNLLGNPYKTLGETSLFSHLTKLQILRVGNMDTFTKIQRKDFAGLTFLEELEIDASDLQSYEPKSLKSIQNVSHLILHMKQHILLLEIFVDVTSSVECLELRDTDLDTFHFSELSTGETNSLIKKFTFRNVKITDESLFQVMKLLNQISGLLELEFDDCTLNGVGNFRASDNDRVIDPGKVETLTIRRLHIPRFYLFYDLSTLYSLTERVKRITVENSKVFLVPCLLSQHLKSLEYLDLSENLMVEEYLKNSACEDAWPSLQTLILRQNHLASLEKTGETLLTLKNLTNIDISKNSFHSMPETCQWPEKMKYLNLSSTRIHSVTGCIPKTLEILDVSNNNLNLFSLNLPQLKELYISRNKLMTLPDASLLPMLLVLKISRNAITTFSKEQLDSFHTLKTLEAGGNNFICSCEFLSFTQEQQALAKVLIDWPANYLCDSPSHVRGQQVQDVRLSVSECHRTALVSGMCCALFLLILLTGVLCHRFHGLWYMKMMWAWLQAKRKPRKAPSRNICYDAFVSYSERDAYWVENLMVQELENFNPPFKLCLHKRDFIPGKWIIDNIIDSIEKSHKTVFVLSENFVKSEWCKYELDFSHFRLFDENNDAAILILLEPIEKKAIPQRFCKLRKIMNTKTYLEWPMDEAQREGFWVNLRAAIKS

In the case of `CCCCCCCCCCCCCCCCN[C@@H](CSCCOC(=O)CCCCCCCCCCCCCCC)C(=O)N[C@@H](CO)C(=O)OC`, the Activity [1] is reported as “inactive”.
For `CCCCCCCCCCCCCCCCCC(=O)OCCSC[C@H](N)C(=O)N[C@@H](CO)C(=O)OC`, the Activity [2] was “inactive”.
In the case of `CCCCCCCCCCCC(=O)OCCSC[C@H](N)C(=O)N[C@@H](CO)C(=O)OC`, the inhibition [3] is reported as “inactive”, the inhibition [4] is reported as “inactive” and the inhibition [5] is reported as “inactive”. The inhibition [6] was “inactive” and the Activity [1] was “inactive”.
For `CCCCCCCCCCCCCCCC(=O)OCCSC[C@H](NC(=O)CCC)C(=O)N[C@@H](CO)C(=O)OC`, the Activity [2] was “inactive”.
In the case of `COC(=O)[C@H](CO)NC(=O)[C@@H](N)CSCCOC(=O)c1ccc(-c2ccc(-c3ccccc3)cc2)cc1`, the inhibition [3] is reported as “inactive”, the inhibition [4] is reported as “inactive” and the inhibition [5] is reported as “inactive”. The inhibition [6] was “inactive” and the Activity [1] was “inactive”.
In the case of `CCCCCCCC(=O)OCCSC[C@H](N)C(=O)N[C@@H](CO)C(=O)OC`, the inhibition [3] is reported as “inactive”, the inhibition [4] is reported as “inactive” and the inhibition [5] is reported as “inactive”. The inhibition [6] was “inactive” and the Activity [1] was “inactive”.
With `CCCCCCCCCCCCCCN(CCCCCCCCCCCCCC)CC(=O)OCCSC[C@H](N)C(=O)N[C@@H](CO)C(=O)OC` the Activity [1] was “inactive”.
In the case of `CCCC(=O)OCCSC[C@H](N)C(=O)N[C@@H](CO)C(=O)OC`, the inhibition [3] is reported as “inactive”, the inhibition [4] is reported as “inactive” and the inhibition [5] is reported as “inactive”. The inhibition [6] was “inactive” and the Activity [1] was “inactive”.
With `CCCCCCCCCCCCCCCC(=O)OCCSC[C@H](NC(=O)CCCCCCC)C(=O)N[C@@H](CO)C(=O)OC` the Activity [2] was “inactive”.
In the case of `CCCCCCCCCCCCCCCC(=O)OCCSC[C@H](NCC)C(=O)N[C@@H](CO)C(=O)OC`, the Activity [1] is reported as “inactive”.
In the case of `CCCCCCCCCCCCCCCC(=O)OCCSC[C@H](NS(=O)(=O)C(F)(F)F)C(=O)N[C@@H](CO)C(=O)OC`, the Activity [7] is reported as “inactive”.
In the case of `COC(=O)[C@H](CO)NC(=O)[C@@H](N)CSCCOC(=O)c1cccc(-c2ccccc2)c1`, the inhibition [3] is reported as “inactive”, the inhibition [4] is reported as “inactive” and the inhibition [5] is reported as “inactive”. The inhibition [6] was “inactive” and the Activity [1] was “inactive”.
In the case of `CCCCCCCCCCCCCCCC(=O)OCCSC[C@H](NC(=O)C(Cl)(Cl)Cl)C(=O)N[C@@H](CO)C(=O)OC`, the Activity [7] is reported as “inactive”.
For `COC(=O)[C@H](CO)NC(=O)[C@@H](N)CSCCOC(=O)c1ccc(-c2ccccc2)cc1`, the inhibition [3] was “inactive”, the inhibition [4] was “inactive” and the inhibition [5] was “inactive”. For the same compound, the inhibition [6] was “inactive” and the Activity [1] was “inactive”.
`CCCCCCCCCCCCCCCC(=O)OCCSC[C@H](NC(C)=O)C(=O)N[C@@H](CO)C(=O)OC` was tested, and the Activity [2] was “inactive”.
With `CCCCCCCCCCCCCCCC(=O)N[C@@H](CSCCOC(=O)CCCCCCCCCCCCCCC)C(=O)N[C@@H](CO)C(=O)OC` the Activity [1] was “inactive”.
For `CCCCCCCCCCCCCCCC(=O)OCCSC[C@H](NCCCCCCCC)C(=O)N[C@@H](CO)C(=O)OC`, the Activity [1] was “inactive”.
For `CCCCCCCCCCCCCCCC(=O)OCCSC[C@H](NS(C)(=O)=O)C(=O)N[C@@H](CO)C(=O)OC`, the Activity [7] was “inactive”.
In the case of `CCCCCCCCCCCCCCCC(=O)OCCSC[C@H](N)C(=O)N[C@@H](COC(C)=O)C(=O)OC`, the Activity [7] is reported as “Active”.
In the case of `CCCCCCCCCCCCCCCC(=O)OCCSC[C@H](NS(=O)(=O)c1ccc(C)cc1)C(=O)N[C@@H](CO)C(=O)OC`, the Activity [7] is reported as “inactive”.
In the case of `CCCCCCCCCCCCCCNCC(=O)OCCSC[C@H](N)C(=O)N[C@@H](CO)C(=O)OC`, the Activity [1] is reported as “inactive”.
For `CCCCCCCCCCCCCCCC(=O)OCCSC[C@H](N)C(=O)N[C@@H](CO)C(=O)OC`, the Activity [2] was “inactive”.
